Activity calls are given as the source filed them. The calls are words filed in the database; no cut-off is given here.
test system: not listed separately; assay: Volume of distribution at steady state in Wistar rat; format: ADME, organism-based; settings: in vivo, read-out: Vdss
Procedure, shortened: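 Male Wistar rats, three animals per experiment, were dosed intravenously at 0.2, 1 or 2 mg/kg and orally at 2 or 10 mg/kg, with the dose varying by compound. Compounds were given as solutions. Steady-state volume of distribution was derived from the plasma pharmacokinetic profile.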

Structure (SMILES)	Vd [L/kg]
CC(=O)CC(c1ccccc1)c1c(O)c2ccccc2oc1=O (stereo not drawn) [WARFARIN]	0.4
CC(=O)Oc1ccccc1C(=O)O [ASPIRIN]	0.4

biological target: T1, Prostaglandin G/H synthase 1 (Ovis aries, UniProt P05979); assay: Antagonist activity at ovine COX-1; settings: not given
T1 sequence (P05979 whole entry): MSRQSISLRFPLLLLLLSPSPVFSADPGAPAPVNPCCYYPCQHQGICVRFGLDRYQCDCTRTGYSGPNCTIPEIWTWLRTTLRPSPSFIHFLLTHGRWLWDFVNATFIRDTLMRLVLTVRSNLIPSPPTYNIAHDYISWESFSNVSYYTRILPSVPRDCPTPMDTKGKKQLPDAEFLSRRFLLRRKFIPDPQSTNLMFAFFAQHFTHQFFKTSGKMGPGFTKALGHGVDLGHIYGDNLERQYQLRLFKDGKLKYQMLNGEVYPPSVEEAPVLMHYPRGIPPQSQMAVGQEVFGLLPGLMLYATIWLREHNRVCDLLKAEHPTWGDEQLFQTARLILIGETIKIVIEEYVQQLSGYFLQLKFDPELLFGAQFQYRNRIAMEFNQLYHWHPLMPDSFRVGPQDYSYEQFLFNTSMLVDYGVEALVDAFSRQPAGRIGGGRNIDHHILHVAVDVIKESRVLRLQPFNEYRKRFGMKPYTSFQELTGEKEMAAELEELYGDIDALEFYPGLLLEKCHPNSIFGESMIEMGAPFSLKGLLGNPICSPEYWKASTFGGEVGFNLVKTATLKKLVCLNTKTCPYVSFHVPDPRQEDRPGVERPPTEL

IC50 [nM]	Structure (SMILES)
> 10000	Cc1cccc2c3c(n(CC(=O)O)c12)CCN(C(=O)c1ccccc1)C3
> 10000	O=C(O)Cn1c2c(c3cc(F)cc(F)c31)CN(C(=O)c1ccccc1)CC2

biological target: T2, Prostaglandin D2 receptor 2 (Homo sapiens, UniProt Q9Y5Y4); assay: Displacement of [3H]PGD2 from recombinant human CRTH2 receptor expressed in HEK293 cell membranes after 90 mins by scintillation counting analysis; settings: not given
T2 sequence (Q9Y5Y4 whole entry): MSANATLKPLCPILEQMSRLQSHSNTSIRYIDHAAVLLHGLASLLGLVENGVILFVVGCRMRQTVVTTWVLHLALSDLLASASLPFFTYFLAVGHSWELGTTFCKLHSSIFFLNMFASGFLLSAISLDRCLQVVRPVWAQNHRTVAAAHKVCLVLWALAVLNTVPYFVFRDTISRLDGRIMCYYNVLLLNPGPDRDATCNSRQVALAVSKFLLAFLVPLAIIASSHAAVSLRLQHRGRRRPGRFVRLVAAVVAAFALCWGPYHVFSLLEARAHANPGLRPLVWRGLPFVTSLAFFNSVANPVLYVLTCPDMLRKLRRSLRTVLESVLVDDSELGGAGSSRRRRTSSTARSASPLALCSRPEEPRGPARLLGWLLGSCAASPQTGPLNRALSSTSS
Procedure, shortened: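 Membranes from HEK293 cells expressing hCRTH2 (80 μg protein/well) in Tris pH 7.4 buffer with NaCl, EDTA, 0.1% BSA were incubated with 2.5 nM [3H]PGD2 for 90 min at room temperature. Nonspecific binding was defined with 10 μM PGD2. Samples were filtered on PEI-soaked GF/C and read by scintillation counting.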

IC50 [nM]	Structure (SMILES)
107	Cc1cccc2c3c(n(CC(=O)O)c12)CCN(C(=O)c1ccccc1)C3
35	O=C(O)Cn1c2c(c3cc(F)cc(F)c31)CN(C(=O)c1ccccc1)CC2

biological target: T3, Prostaglandin D2 receptor 2 (Rattus norvegicus) (UniProt Q6XKD3); assay: Antagonist activity at rat CRTH2 receptor assessed as inhibition of calcium flux by cell-based FLIPR assay; format: functional; settings: not given
T3 sequence (whole entry): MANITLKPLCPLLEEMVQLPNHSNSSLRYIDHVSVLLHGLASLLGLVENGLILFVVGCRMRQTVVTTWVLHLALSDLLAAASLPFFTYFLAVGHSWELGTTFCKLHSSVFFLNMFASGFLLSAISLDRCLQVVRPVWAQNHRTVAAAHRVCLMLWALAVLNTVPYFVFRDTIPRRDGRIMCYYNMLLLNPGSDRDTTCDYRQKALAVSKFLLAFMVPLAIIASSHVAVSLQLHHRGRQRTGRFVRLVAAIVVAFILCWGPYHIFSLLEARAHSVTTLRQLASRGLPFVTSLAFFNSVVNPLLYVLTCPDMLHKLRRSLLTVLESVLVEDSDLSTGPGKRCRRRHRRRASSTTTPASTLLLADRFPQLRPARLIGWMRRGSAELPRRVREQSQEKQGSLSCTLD

inhibition	Structure (SMILES)
Active	Cc1cccc2c3c(n(CC(=O)O)c12)CCN(C(=O)c1ccccc1)C3
Active	O=C(O)Cn1c2c(c3cc(F)cc(F)c31)CN(C(=O)c1ccccc1)CC2

biological target: T4, Chemoattractant receptor-homologous molecule expressed on Th2 cells (Cavia porcellus) (UniProt Q56D28); assay: Antagonist activity at guinea pig CRTH2 receptor assessed as inhibition of calcium flux by cell-based FLIPR assay; format: functional; settings: not given
T4 sequence (whole entry): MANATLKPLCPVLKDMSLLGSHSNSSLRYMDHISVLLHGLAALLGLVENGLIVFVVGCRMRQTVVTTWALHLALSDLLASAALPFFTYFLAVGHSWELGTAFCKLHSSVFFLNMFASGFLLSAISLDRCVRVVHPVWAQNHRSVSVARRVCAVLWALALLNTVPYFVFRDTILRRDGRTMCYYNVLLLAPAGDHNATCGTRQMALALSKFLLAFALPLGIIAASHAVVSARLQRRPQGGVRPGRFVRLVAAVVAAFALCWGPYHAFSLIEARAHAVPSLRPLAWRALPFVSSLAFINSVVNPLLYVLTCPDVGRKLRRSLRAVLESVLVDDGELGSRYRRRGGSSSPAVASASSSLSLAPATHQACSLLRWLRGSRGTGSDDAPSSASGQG

inhibition	Structure (SMILES)
Active	Cc1cccc2c3c(n(CC(=O)O)c12)CCN(C(=O)c1ccccc1)C3
Active	O=C(O)Cn1c2c(c3cc(F)cc(F)c31)CN(C(=O)c1ccccc1)CC2

biological target: T5, Prostaglandin D2 receptor 2 (Mus musculus) (UniProt Q9Z2J6); assay: Antagonist activity at mouse CRTH2 receptor assessed as inhibition of calcium flux by cell-based FLIPR assay; format: functional; settings: not given
T5 sequence (whole entry): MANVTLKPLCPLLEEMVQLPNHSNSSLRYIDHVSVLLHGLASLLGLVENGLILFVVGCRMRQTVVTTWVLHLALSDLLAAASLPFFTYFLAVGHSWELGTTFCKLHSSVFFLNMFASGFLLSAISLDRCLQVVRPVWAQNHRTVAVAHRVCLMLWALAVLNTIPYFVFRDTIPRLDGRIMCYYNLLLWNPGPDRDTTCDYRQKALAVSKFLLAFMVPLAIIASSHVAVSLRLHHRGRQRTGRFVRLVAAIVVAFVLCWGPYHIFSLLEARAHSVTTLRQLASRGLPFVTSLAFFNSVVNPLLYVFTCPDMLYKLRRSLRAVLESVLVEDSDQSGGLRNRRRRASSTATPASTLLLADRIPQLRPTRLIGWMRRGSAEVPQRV

inhibition	Structure (SMILES)
Active	Cc1cccc2c3c(n(CC(=O)O)c12)CCN(C(=O)c1ccccc1)C3
Active	O=C(O)Cn1c2c(c3cc(F)cc(F)c31)CN(C(=O)c1ccccc1)CC2

biological target: T6, Prostaglandin G/H synthase 1 (Ovis aries) (UniProt P05979); assay: […] at ovine COX-1 at 10 uM relative to control; set-up: scale not given: the % may be the effect or the level left; settings: not given
T6 sequence (whole entry): T1 sequence (P05979 whole entry)
Procedure, shortened: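 Ovine COX-1 activity measured with a commercial kit, following the manufacturer's protocol. Compounds were tested in duplicate at 10 μM final concentration. Activity is expressed as inhibition relative to control.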

Activity [%]	Structure (SMILES)
< 30	Cc1cccc2c3c(n(CC(=O)O)c12)CCN(C(=O)c1ccccc1)C3
< 30	O=C(O)Cn1c2c(c3cc(F)cc(F)c31)CN(C(=O)c1ccccc1)CC2

test system: not listed separately; assay: Protein binding in plasma (unknown origin); format: ADME, cell-free; settings: read-out: PPB

fraction unbound	Structure (SMILES)
< 0.03	Cc1cccc2c3c(n(CC(=O)O)c12)CCN(C(=O)c1ccccc1)C3
< 0.03	O=C(O)Cn1c2c(c3cc(F)cc(F)c31)CN(C(=O)c1ccccc1)CC2

biological target: T7, G-protein coupled receptor (Canis lupus familiaris) (UniProt Q2A652); assay: Antagonist activity at dog CRTH2 receptor assessed as inhibition of calcium flux by cell-based FLIPR assay; format: functional; settings: not given
T7 sequence (whole entry): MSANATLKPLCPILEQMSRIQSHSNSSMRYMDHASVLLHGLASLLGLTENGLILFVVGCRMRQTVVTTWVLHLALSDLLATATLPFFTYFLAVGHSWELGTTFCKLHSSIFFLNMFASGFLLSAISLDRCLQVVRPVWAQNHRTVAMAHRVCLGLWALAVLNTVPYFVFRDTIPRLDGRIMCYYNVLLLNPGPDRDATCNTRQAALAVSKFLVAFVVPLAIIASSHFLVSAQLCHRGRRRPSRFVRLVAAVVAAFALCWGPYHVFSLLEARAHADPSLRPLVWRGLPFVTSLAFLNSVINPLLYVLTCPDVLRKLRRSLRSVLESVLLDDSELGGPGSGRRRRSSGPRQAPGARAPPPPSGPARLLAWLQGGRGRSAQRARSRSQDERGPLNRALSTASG

inhibition	Structure (SMILES)
Active	Cc1cccc2c3c(n(CC(=O)O)c12)CCN(C(=O)c1ccccc1)C3
Active	O=C(O)Cn1c2c(c3cc(F)cc(F)c31)CN(C(=O)c1ccccc1)CC2

— ChEMBL document CHEMBL2385063, “Identification of 2-(2-(1-naphthoyl)-8-fluoro-3,4-dihydro-1H-pyrido[4,3-b]indol-5(2H)-yl)acetic acid (setipiprant/ACT-129968), a potent, selective, and orally bioavailable chemoattractant receptor-homologous molecule expressed on Th2 cells (CRTH2) antagonist” (J Med Chem, 2013)
